Hits are enriched below; roughly 5.6% of the tested compounds scored in any of these assays.
aDG glyco up: increases alpha dystroglycan glycosylation. activation, % at 10 µM. Pro5-aDG cells, alpha-DG glycosylation AlphaScreen (IIH6); 0% Pro5, 100% B10-LARGE cell signal. hit rate 0.22% among 360,000;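 active means activation of at least 8% versus controls, or a plate z-score of at least 8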;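 further: Pro5 are CHO cells carrying HIG-tagged alpha-DG that lacks glycosylation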
MPTP block: blocks calcium-induced mitochondrial swelling; inhibition, % at 10 µM; hit rate 1.4% among 360,000; isolated mouse mitochondria, Ca2+ swelling absorbance, 30 min;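 active means inhibition of 50% or more, scaled per plate between neutral and stimulator controls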
NR3A LBD binder: NR3A (human) ligand-binding domain modulation; Tm shift relative to glycine control, % at 25 µM; hit rate 2.5% among 340,000; NR3A LBD differential scanning fluorimetry, Tm shift; 0% = protein alone, 100% = glycine-bound protein;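 active means melting temperature shift of at least 10% of the positive control shift, at one fixed dose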
XBP1 UPR activ: adaptive UPR (XBP1) activation | CHO-XBP1 luciferase reporter, IRE1-XBP1 UPR activation, luminescence; percent of tunicamycin response, DMSO as zero | activation, % at 20 µM | hit rate 0.33% among 330,000 | AID 463104;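 active means versus positive control, 20 µM dose yields 30% or more activation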
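Material: CHO-XBP1 cells stably carrying IRE1-XBP1-driven luciferase reporter / Amount: 1000 cells per well / Compound: 20 µM, 1% DMSO / Times: 6 h treatment, 37 °C / Detection: luciferase luminescence / Measure: % activation of reporter signal versus tunicamycin and DMSO controls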
CHOP inh: inhibitors of CHOP induction in ER stress response; CHO-K1 CHOP-promoter luciferase, tunicamycin-induced, 15-18 h; inhibition, % at 10 µM; hit rate 3.8% among 220,000;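 active means compounds that reduced the stress-induced luciferase reporter signal by more than about 70% of percent inhibition, limit read from the data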
UPR CHOP act: activators of apoptotic arm of unfolded protein response (CHOP); CHO-CHOP luciferase reporter, UPR activation, luminescence; percent of tunicamycin response over DMSO baseline; activation, % at 10 µM; hit rate 0.34% among 330,000; AID 449763;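 active means at 10 µM dose, activation of 40% or more, normalized to positive control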
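Material: CHO-CHOP cells, stable luciferase reporter of PERK-eIF2a-CHOP signalling; quantity: 500 reporter cells seeded per well; buffer or medium: F12 medium containing 10% fetal bovine serum; compound: one dose, 10 µM in 0.5% DMSO; incubation: 6 h compound treatment, 37 °C; measured by: Steady-Glo luciferase luminescence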
Numbers stand for hits; – = inactive; · = not tested or not shown.

SMILES | aDG glyco up | MPTP block | NR3A LBD binder | XBP1 UPR activ | CHOP inh | UPR CHOP act
COc1ccccc1N1CCN(c2ncc(C(=O)N3CCN(c4cccc(Cl)c4)CC3)c3ccccc23)CC1 | – | – | – | – | 86 | –
CC1(C)Cc2c(C#N)c(N3CCN(C(=O)c4ccco4)CC3)nc(Cc3ccccc3)c2CO1 | – | – | – | – | 88 | –
O=C(Nc1ccc(S(=O)(=O)N2CCOCC2)cc1)c1ccc(Br)o1 | – | – | 26 | – | – | –
COc1c(F)c(F)c(C(=O)Nc2ccc(NC(=O)c3ccco3)cc2)c(F)c1F | – | – | – | – | 80.1 | –
Cc1ccc(NC(=O)COC(=O)/C=C/c2c(C)nn(-c3ccc(F)cc3)c2Cl)cc1F | – | – | – | – | – | –
Cc1cc(/C=N/Nc2ccc([N+](=O)[O-])cn2)c(C)n1-c1ccc(C(=O)O)cc1 | – | – | – | – | – | –
CCn1nc(C(=O)OCC(=O)N(CCC#N)c2ccccc2)c2ccccc2c1=O | – | – | – | – | · | –
COCC(=O)Nc1sc2c(c1C(=O)OC)CCCC2 | – | – | – | – | – | –
CN(C)c1ccc(N/C=C/C(=O)c2ccccc2)cc1 | – | – | – | – | 81 | –
O=C1c2ccccc2C(=O)C12OC2c1ccc(Cl)cc1Cl (centres undefined) | – | – | – | · | 88 | ·
O=C(CSC(=S)N1CCCC1)Nc1ncc(Cl)cc1Cl | – | – | – | – | · | –
Cc1cc(NC(=O)COC(=O)c2oc3c(Cl)cccc3c2C)no1 | – | – | – | – | 74 | –
O=C(Cc1c(F)cccc1Cl)OCC(=O)c1ccc[nH]1 | – | – | – | – | · | –
CCOC(=O)c1ccccc1NC(=O)c1cccc(F)c1 | – | – | – | – | 74 | –
CC(=O)Nc1cccc(-c2nc3ccc(NC(C)=O)cc3s2)c1 | – | – | 16 | – | – | –
CCOC(=O)C1(Cc2ccccc2Cl)CCN(C(=O)CCn2ccnc2C)CC1 | – | – | – | – | – | –
COc1ccccc1NC(=O)CCc1nnc2ccc(N3CCN(C)CC3)nn12 | – | – | – | – | · | –
C/C(=N/NC(=O)COc1cc(C)ccc1C(C)C)C(=O)O | – | – | – | – | – | –
CC(C)(C)c1ccc(-c2cc(-c3ccccc3O)[nH]n2)cc1 | – | – | 19.4 | – | · | –
CC(=O)Nc1ccc(NC(=O)c2ccc(COc3ccccc3)cc2)cc1 | – | – | 10.4 | – | · | –
CC1CC(=O)N(CC(=O)Nc2ccccc2F)c2ccccc2S1(=O)=O (centres undefined) | – | – | – | – | · | –
Oc1ccccc1Nc1nc(NCc2ccco2)c2ccccc2n1 | – | – | 24 | – | – | –
O=C(Nc1cc(S(=O)(=O)Nc2ccc(Cl)cc2)ccc1N1CCCCC1)c1ccc(F)cc1Cl | – | – | 21 | – | – | –
CSc1nsc2nc(=O)c(/C=C3\C=Nc4ccccc43)c(N)n12 | – | – | 22 | – | – | –
C=CCNC(=S)Nc1ccc2cn[nH]c2c1 | – | – | – | – | – | –
SMILES | aDG glyco up | MPTP block | NR3A LBD binder | XBP1 UPR activ | CHOP inh | UPR CHOP act
CC[C@]1(C(=O)OC)[C@H]2C(=O)N(C)C(=O)[C@H]2[C@H]2CN=C(SCc3ccc(OC)cc3)N21 | – | – | – | – | · | –
COc1cc2oc(=O)cc(-c3ccc(-c4ccc(C(F)(F)F)cc4)cc3)c2c(OC)c1OC | – | – | – | – | · | –
COc1ccc(NS(=O)(=O)c2ccc3oc(=O)c4[nH]c(=O)c(=O)n(C)c4c3c2)cc1 | – | – | – | – | · | –
O=C(C[n+]1ccc(C(=O)c2ccccc2)cc1)Nc1cccc([N+](=O)[O-])c1 | – | – | · | · | · | ·
Cc1cc(N/N=C/c2ccc([N+](=O)[O-])o2)nc2ccccc12 | 8.2 | – | 14 | – | – | –
CC(=O)Nc1ccc2nc(NC(=O)COc3cccc(C)c3)sc2c1 | – | – | 11 | – | – | –
COc1ccc(/C=C/C(=O)Nc2cccc(S(=O)(=O)N3CCOCC3)c2)cc1OC | – | – | – | – | · | –
CC(=O)Nc1ccc(-c2cc(-c3ccc(NC(C)=O)cc3)nc(-c3ccc(NC(C)=O)cc3)n2)cc1 | – | – | – | – | – | –
CN(Cc1cnc2nc(N)nc(N)c2n1)c1ccc(C(=O)NC(CCC(=O)O)C(=O)O)cc1 (centres undefined) | – | – | – | · | · | ·
Nc1nonc1-n1nnc(C(=O)N/N=C/c2ccc(OCc3cccc(Cl)c3)cc2)c1CN1CCCCC1 | – | – | – | – | · | –
COc1cc(NC(=O)Nc2ccccc2)c(OC)cc1NC(=O)CN1CCCCC1 | – | – | – | – | 90 | –
C[C@H](CO)N1C[C@H](C)[C@@H](CN(C)C(=O)c2ccc3ccn(C)c3c2)OCc2cn(nn2)CCCC1=O | – | – | · | · | · | ·
CC(=O)Nc1ccc(NC(=O)CSc2nnc(NC(=O)c3ccco3)s2)cc1 | – | – | 16 | – | · | –
Clc1cccc(-c2csc(Nc3cccnc3)n2)c1 | – | – | 29 | – | – | –
O=C(C#Cc1ccccc1)Nc1ccc(F)cc1 | – | – | – | – | · | –
CCN(CC)CCc1nc(-c2ccccc2)no1 | – | – | – | – | · | –
Cc1ccc(NC(=O)COc2ccc(/C(N)=N/O)cc2)cc1C | – | – | 14 | – | – | –
Cc1nc(NC(=O)COc2ccccc2)sc1C(=O)Nc1cccc(Cl)c1 | – | – | – | – | – | –
Cc1c(NC(=O)C2CCN(S(=O)(=O)c3ccc(Cl)cc3)CC2)c(=O)n(-c2ccccc2)n1C | – | – | 13 | – | – | –
COc1ccc(C(=O)Nc2ccc(NC(=O)c3cccs3)cn2)cc1 | – | – | 17 | – | · | –
O=C(O)c1ccc(C(=O)Nc2ccc(F)cc2)cc1 | – | – | – | – | · | –
CCN(CC)c1nc(Nc2ccccc2)nc(Oc2ccc(=O)n(C)n2)n1 | – | – | – | – | 71 | –
CSc1cccc(NC(=O)c2ccc(NC3=NC4CS(=O)(=O)CC4S3)cc2)c1 (centres undefined) | – | – | 28 | – | · | –
COc1ccc(NC(=O)CSc2nnnn2-c2ccc(F)cc2)cc1 | – | – | 14 | – | · | –
Cc1ccc(N=C2NC(=O)/C(=C\c3ccsc3)S2)c(C)c1 | – | – | – | – | 72 | –
CCOc1cccc(CNCCO)c1OCc1ccc(Cl)cc1 | – | – | – | – | – | –
NS(=O)(=O)c1ccc(NN=C2CCCCC2)c([N+](=O)[O-])c1 | – | – | 11 | – | – | –
O=C(Nc1ccc(F)c(Cl)c1)C1CC(=O)n2c(nc3ccccc32)N1 (centres undefined) | – | – | – | – | 76 | –
Cc1ccc(S(=O)(=O)N2CCOCC2)cc1C(=O)OCC(=O)NCCc1ccccc1 | – | – | – | – | · | –
CCc1ccc2nc(NC(=O)c3ccc(N4C(=O)CCC4=O)cc3)sc2c1 | – | – | – | – | 80.5 | –

Assay outcomes deposited in PubChem by several laboratories.
